The values that follow come from ChEMBL document CHEMBL1148742, “Structure-activity relationship of 2-oxoamide inhibition of group IVA cytosolic phospholipase A2 and group V secreted phospholipase A2” (2007).

The species named for test [1] is Homo sapiens. The test is described as follows: Inhibition of human GIVA cPLA2. A digest of the protocol:
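Pure native human GIVA cPLA2 (10 ng) in 100 mM HEPES pH 7.5, 80 µM CaCl2, 0.1 mg/mL fatty acid-free BSA, 2 mM DTT. Substrate was mixed micelles of 97 µM 1-palmitoyl-2-[14C]arachidonoyl PC, 3 µM PIP2 and 400 µM Triton X-100, in 1% DMSO. Incubated 10-60 min at 40 °C; [14C]-AA release measured by modified Dole assay and compared with DMSO-only control. XI(50) expressed as mole fraction of inhibitor over inhibitor plus substrate plus detergent.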

For test [2], the species on record is Homo sapiens. The test is described as follows: Inhibition of GV sPLA2 at 0.091 mole fraction. The gist of the method:
(§1)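 Recombinant human GV sPLA2, expressed in E. coli as inclusion bodies, sulfonated, refolded and purified (>90%). Enzyme (40 ng) in 50 mM Tris-HCl pH 8.0, 5 mM CaCl2, with mixed micelles of 100 µM 1-palmitoyl-2-[14C]palmitoyl PC and 400 µM Triton X-100, in 1% DMSO. Incubated 10-60 min at 40 °C; released [14C]-palmitic acid measured by modified Dole extraction. Inhibitor dose expressed as mole fraction.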

Test [3] relates to Rattus norvegicus. The test is described as follows: Antiinflammatory activity against carrageenan-induced paw edema in rat. Format: functional. The gist of the method: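 Compound given ip at the same time as intradermal carrageenan into the rat paw; rats were euthanized after 3.5 h. Edema was taken as injected minus uninjected paw weight and expressed as percent inhibition versus controls. Four doses were used, each on two groups of five animals, averaged over two experiments. ED50 was derived from the four doses; Student's t-test was used.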
A general note: In the carrageenan paw model, swelling and tenderness develop within hours.

Test [4] has as its system Rattus norvegicus. The test is described as follows: Analgesic activity in rat assessed as decrease in writhes at 0.00005 mmol/kg, ip. Format: functional. The arrangement: scale not given: the % may be the effect or the level left. The gist of the method:
(§2)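 Rat writhing test: compound given ip 30 min before ip acetic acid. Each animal's total writhes were compared with a vehicle-treated control group, and analgesic activity was expressed as percent decrease in writhes.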

The species entered for test [5] is Homo sapiens. The test is described as follows: Inhibition of GV sPLA2 at 0.040 mole fraction. A digest of the protocol:
as §1

Test [6] is filed under the species Homo sapiens. The test is described as follows: Inhibition of GV sPLA2 at 0.048 mole fraction. The gist of the method:
as §1

Test [7] relates to Rattus norvegicus. The test is described as follows: Analgesic activity in rat assessed as decrease in writhes at 0.01 mmol/kg, ip. Format: functional. The arrangement: scale not given: the % may be the effect or the level left. A digest of the protocol:
as §2

The test system of test [8] is Rattus norvegicus. The experiment in a line: Analgesic activity in rat assessed as decrease in writhes at 0.0001 mmol/kg, ip. Format: functional. The arrangement: scale not given: the % may be the effect or the level left. A digest of the protocol: as §2
The subject of test [9] is Rattus norvegicus. The test is described as follows: Analgesic activity in rat assessed as decrease in writhes at 0.008 mmol/kg, ip. Format: functional. The arrangement: scale not given: the % may be the effect or the level left. A digest of the protocol: as §2
Test [10] concerns Rattus norvegicus. The experiment in a line: Analgesic activity in rat assessed as decrease in writhes at 0.0165 mmol/kg, ip. Format: functional. The arrangement: scale not given: the % may be the effect or the level left. A digest of the protocol: as §2
The species named for test [11] is Homo sapiens. The experiment in a line: Inhibition of GV sPLA2 at 0.02 mole fraction. A digest of the protocol:
as §1

For test [12], the species on record is Homo sapiens. The test is described as follows: Inhibition of GV sPLA2 at 0.01 mole fraction. The gist of the method:
as §1

A word on the inhibition: it is how much of the control response was suppressed. As usually defined, the ED50 is the midpoint of the dose-response relation.

As for `CCCCCCCCCCC(=O)C(=O)N[C@@H](CCCC)CCC(=O)O`, in the test listed under Homo sapiens [1], the XI50 stood at 0.009.
In the test listed under Homo sapiens [2], `CCCCCCCCCCC(=O)C(=O)N[C@@H](CCC(=O)O)C(=O)O` came in with an inhibition of 15%.
Same read-out and setting: then `CCCCCCCCCCCCCCC(=O)C(=O)NCCCC(=O)OC`, with 22%; and `COC(=O)CCCNC(=O)C(=O)CCCCc1ccccc1`, with 31%.
In the test on Rattus norvegicus [3], `CCCCCCCCCCCCCCC(=O)C(=O)N[C@@H](CCCC)CCCC(=O)O` came in with a median effective dose (ED50) of 0.05 µmol/kg. For the same compound, the XI50 in the test listed under Homo sapiens [1] is 0.005. The Activity in the test with Rattus norvegicus [4] came to 71%.
As to `O=C(O)CCCNC(=O)C(=O)CCCc1ccccc1`, the inhibition in the test filed under Homo sapiens [2] was found to be 34%.
Same read-out and setting: for `CCCCCCCCCCCCCCC(=O)C(=O)N[C@@H](CCCC)COC(=O)NCCCCCCCC` the value was 20%.
With `CCCCCCCCCCCCCC(=O)C(=O)N[C@@H](CCCC)CCCC(=O)O`, the XI50 in the test listed under Homo sapiens [1] came out at 0.005. Moreover, in the test filed under Homo sapiens [2], the inhibition was 26%.
For the compound `O=C(O)CCCNC(=O)C(=O)CCCCc1ccccc1`, the inhibition in the test filed under Homo sapiens [2] is 27%.
Compound `CCCCCCCC/C=C\CCCCCCCC(=O)C(=O)NCCCC(=O)OC` registered an XI50 in the test listed under Homo sapiens [1] of 0.012. The compound also registered an inhibition in the test filed under Homo sapiens [5] of 24%.
In the test listed under Homo sapiens [2], `NC(=O)C(=O)CCCCc1ccccc1` had an inhibition of 45%.
In the case of `CCCCCCCCCCCCCCC(=O)C(=O)NCCCC(=O)O`, the XI50 in the test listed under Homo sapiens [1] turned out to be 0.017.
The compound `CCCCCCCCCCC(=O)C(=O)N[C@@H](CCC(=O)O)COC(=O)NCCCCCCCC` showed an inhibition in the test filed under Homo sapiens [2] of 60%.
In the test listed under Homo sapiens [6], `CCCCCCC(=O)C(=O)NCCCC(=O)O` yielded an inhibition of 27%.
For the compound `CCCCCCCCCCCCCC(=O)C(=O)N[C@@H](CCCC)CCC(=O)O`, in the test filed under Homo sapiens [1], the XI50 worked out at 0.01. The inhibition in the test filed under Homo sapiens [2] came out at 30%.
Turning to `COC(=O)CCCNC(=O)C(=O)CCCc1ccccc1`, the inhibition in the test filed under Homo sapiens [2] came to 48%.
Regarding `CCCCCCCCCCC(=O)C(=O)N[C@@H](CCCC)C(=O)O`, the inhibition in the test listed under Homo sapiens [2] came out at 60%.
Take `CCCCCCCCCCCCCC(=O)C(=O)N[C@@H](CCCC)CCCCC(=O)O`: in the test filed under Homo sapiens [1], the XI50 was determined as 0.013. The inhibition in the test filed under Homo sapiens [2] worked out at 22%.
As to `CCCCCCCCCCC(=O)C(=O)N[C@@H](CCCC)CCCCC(=O)O`, the ED50 in the test with Rattus norvegicus [3] turned out to be 10 µmol/kg. Also, the Activity with Rattus norvegicus [7] turned out to be 33%. For the same compound, the XI50 in the test filed under Homo sapiens [1] was determined as 0.025. The inhibition in the test filed under Homo sapiens [2] is 22%.
For the compound `CCCCCCCCCCC(=O)C(=O)N[C@H](CCC(=O)O)C(=O)NCC`, the inhibition in the test filed under Homo sapiens [2] was 12%.
In the test on Rattus norvegicus [3], `CCCCCCCC/C=C\CCCCCCCC(=O)C(=O)NCCCC(=O)O` displayed a 50% effective dose (ED50) of 0.1 µmol/kg. The XI50 in the test listed under Homo sapiens [1] stood at 0.011. In addition, the Activity in the test with Rattus norvegicus [8] is reported as 53%.
Consider `CCCCCCCCCCC(=O)C(=O)N[C@@H](CCC(=O)O)C(=O)NCC`, for which the inhibition in the test filed under Homo sapiens [2] stood at 30%.
Regarding `CCCCCCCCCCCCCCC(=O)C(=O)N[C@@H](CCCC)CCC(=O)O`, it took a dose of 8 µmol/kg to reach the 50% effect level with Rattus norvegicus [3] (ED50). Further, the XI50 in the test filed under Homo sapiens [1] was determined as 0.008. Moreover, the Activity in the test on Rattus norvegicus [9] is on record as 65%.
In the test filed under Homo sapiens [1], `CCCCCCCCCCCCCC(=O)C(=O)N[C@@H](CCCC)CC(=O)O` showed an XI50 of 0.027.
Still for that read-out and setting: then `CCCCCCCCCCC(=O)C(=O)N[C@@H](CCC(=O)OC)COC(=O)NCCCCCCCC`, with 0.02.
In turn, `CCCCCCCCCCCCCCC(=O)C(=O)N[C@@H](CCC(=O)O)C(=O)NCCCCCCCCCC` registered an ED50 in the test with Rattus norvegicus [3] of 16.5 µmol/kg. Further, the XI50 in the test listed under Homo sapiens [1] stood at 0.025. For the same compound, the inhibition in the test listed under Homo sapiens [2] amounted to 33%. Moreover, the Activity with Rattus norvegicus [10] is 11%.
In the test filed under Homo sapiens [11], `CCCCCCCC/C=C\CCCCCCCCNC(=O)C(=O)CCCCCCCCCCCCCC` had an inhibition of 37%.
`CCCCCCCC/C=C\CCCCCCCCNC(=O)C(=O)CCCCCC`: the inhibition in the test filed under Homo sapiens [12] is 22%.
Take `CCCCCCCCCCCCCCCCNC(=O)C(=O)CC`: in the test filed under Homo sapiens [2], the inhibition stood at 30%.
The same measure, in the same setting: then `CCCCCCC(=O)C(=O)N[C@H](CCC(=O)O)Cc1ccccc1`, with 14%.
